Molecular target: Myc-tagged Akt1 (Homo sapiens, UniProt P31749)
Assay type: biochemical
Conditions: at 5 µM, immunoblot
How it was run: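 HEK293 cells transfected with Myc-tagged Akt1; the kinase was immunoprecipitated with anti-Myc antibody. The immobilized enzyme was incubated with a GSK3β fusion protein substrate, with or without test compound. Phospho-GSK3β was detected by immunoblot, and an approximate IC50 was estimated from the blots.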

Chain of Myc-tagged Akt1 (P31749 whole entry): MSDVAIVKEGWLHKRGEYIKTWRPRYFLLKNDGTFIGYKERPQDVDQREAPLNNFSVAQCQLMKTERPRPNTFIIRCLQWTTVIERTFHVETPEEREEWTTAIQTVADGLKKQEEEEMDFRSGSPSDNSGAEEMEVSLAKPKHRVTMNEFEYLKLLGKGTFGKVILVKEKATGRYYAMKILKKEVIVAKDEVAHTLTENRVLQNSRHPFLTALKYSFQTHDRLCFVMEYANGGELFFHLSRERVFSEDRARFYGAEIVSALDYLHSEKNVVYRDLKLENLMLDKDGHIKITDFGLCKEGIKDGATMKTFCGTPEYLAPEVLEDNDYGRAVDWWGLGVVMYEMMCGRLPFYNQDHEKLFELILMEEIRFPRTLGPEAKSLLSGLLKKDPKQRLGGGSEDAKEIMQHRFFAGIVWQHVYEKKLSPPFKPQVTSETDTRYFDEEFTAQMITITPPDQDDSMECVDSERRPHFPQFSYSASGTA

NC1(c2ccc(-c3nc4ccn5c(=O)[nH]nc5c4cc3-c3ccccc3)cc2)CCC1 [MK2206]
phosphorylation of GSK3β: completely blocks

— PMC4176526 (Bioorganic & medicinal chemistry letters, 2014)
